Laboratory results: ChEMBL document CHEMBL1123775, “C3-methylated 5-hydroxy-2-(dipropylamino)tetralins: conformational and steric parameters of importance for central dopamine receptor activation” (1987)
Calls of active or inactive are those of the source. No cut-off for these calls is given here.

Assays:
Rattus norvegicus [1] = experiment: Effect of in vivo DOPA accumulation in nonpretreated rats at limbic region, at 5 mg/kg dosage administered subcutaneously; I = Inactive; type: functional, organism-based; set-up: dose 5 mg/kg; settings: Limbic system
Procedure, shortened: (§1)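 Nonpretreated rats given test drug sc 65 min and NSD 1015 (100 mg/kg ip) 30 min before death; saline controls. Limbic and striatal DOPA by HPLC with electrochemical detection.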

Rattus norvegicus [2] = experiment: Effect on in vivo DOPA accumulation in nonpretreated rats at striatum region at 5 mg/kg dosage administered subcutaneously; I = Inactive; type: functional, organism-based; set-up: dose 5 mg/kg; procedure, shortened: as §1
Rattus norvegicus [3] = experiment: Effect of in vivo DOPA accumulation in reserpine-pretreated rats at limbic region, at 5 mg/kg dosage administered subcutaneously; type: functional, Limbic system; settings: route subcutaneous
Rattus norvegicus [4] = experiment: In vivo locomotor activity (accumulated counts/30 min) in reserpine-pretreated rats, after subcutaneous administration of 39 uM/Kg; type: functional
Procedure, shortened: (§2)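 Rats pretreated with reserpine 5 mg/kg sc 18 h earlier, then test drug sc immediately before session; photocell motility counts accumulated over 30 min, with gross behaviour observed through mirror. Mean ± SEM, n = 3-4; Student's t test vs saline controls; haloperidol pretreatment 0.5 mg/kg ip 30 min before used to test antagonism.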

Rattus norvegicus [5] = experiment: Effect of in vivo DOPA accumulation in reserpine-pretreated rats at striatum region, at 5 mg/kg dosage administered sc; type: functional; settings: route subcutaneous
Rattus norvegicus [6] = experiment: In vivo locomotor activity (accumulated counts/30 min) in nonpretreated rats after subcutaneous administration of 3.2 uM/Kg; type: functional
Procedure, shortened: (§3)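 Nonpretreated rats injected sc with test drug 5 min before session; motility by photocell recording, counts accumulated over 30 min. Expressed as percent of saline controls, means ± SEM, n = 3-5; Student's t test vs saline controls.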

Rattus norvegicus [7] = experiment: In vivo locomotor activity (accumulated counts/30 min) in reserpine-pretreated rats, after subcutaneous administration of 3.2 uM/Kg; type: functional; procedure, shortened: as §2
Rattus norvegicus [8] = experiment: In vivo locomotor activity (accumulated counts/30 min) in nonpretreated rats after subcutaneous administration of 0.32 uM/Kg; type: functional; procedure, shortened: as §3
Rattus norvegicus [9] = experiment: In vivo locomotor activity (accumulated counts/30 min) in reserpine-pretreated rats, after subcutaneous administration of 0.31 umol/kg; type: functional; procedure, shortened: as §2
Rattus norvegicus [10] = experiment: Effect of in vivo DOPA accumulation in reserpine-pretreated rats at striatum region, at 5 mg/kg dosage administered subcutaneously; type: functional; settings: sc, route subcutaneous
Rattus norvegicus [11] = experiment: Evaluated for in vivo locomotor activity in nonpretreated rats, measured as accumulated counts/30 min at a dose of 52 umol/kg administered sc; type: functional; procedure, shortened: as §3
Rattus norvegicus [12] = experiment: In vivo locomotor activity (accumulated counts/30 min) in reserpine-pretreated rats, after subcutaneous administration of 52 uM/Kg; type: functional; procedure, shortened: as §2
Rattus norvegicus [13] = experiment: Effect of in vivo DOPA accumulation in reserpine-pretreated rats at limbic region, at 5 mg/kg dosage administered subcutaneously; I = Inactive; type: functional, organism-based; set-up: dose 5 mg/kg; settings: Limbic system
Rattus norvegicus [14] = experiment: Effect of in vivo DOPA accumulation in reserpine-pretreated rats at striatum region, at 5 mg/kg dosage administered sc; I = Inactive; type: functional, organism-based; set-up: dose 5 mg/kg
Rattus norvegicus [15] = experiment: Effect on in vivo DOPA accumulation in nonpretreated rats at Limbic region, at 5 mg/kg dosage administered subcutaneously; I = Inactive; type: functional, organism-based; set-up: dose 5 mg/kg; settings: Limbic system; procedure, shortened: as §1
Rattus norvegicus [16] = experiment: Effect on in vivo DOPA accumulation in nonpretreated rats at striatum region, at 5 mg/kg dosage administered subcutaneously; I = Inactive; type: functional, organism-based; set-up: dose 5 mg/kg; procedure, shortened: as §1
Rattus norvegicus [17] = experiment: In vivo locomotor activity (accumulated counts/30 min) in reserpine-pretreated rats, after subcutaneous administration of 0.32 uM/Kg; type: functional; procedure, shortened: as §2
Rattus norvegicus [18] = experiment: In vivo locomotor activity (accumulated counts/30 min) in reserpine-pretreated rats, after subcutaneous administration of 10 uM/Kg; type: functional; procedure, shortened: as §2
[19] = Rattus norvegicus, Limbic system, sc, read-out: ED50

CCCN(CCC)[C@@H]1Cc2cccc(O)c2C[C@H]1C (stereo in doubt; (+)5) [listing 1 of 2 here]
ED50 (Rattus norvegicus [1]): inactive
ED50 (Rattus norvegicus [2]): inactive

CCCN(CCC)[C@@H]1CCc2c(O)cccc2C1
ED50 (Rattus norvegicus [3]; [19]): 0.41 µmol/kg
Locomotor activity (Rattus norvegicus [4]): 43
ED50 (Rattus norvegicus [5]): 0.65 µmol/kg

CN1CCc2cccc3c2[C@H]1Cc1ccc(O)c(O)c1-3 [APOMORPHINE]
ED50 (Rattus norvegicus [3]; [19]): 0.041 µmol/kg
Locomotor activity (Rattus norvegicus [6]): 277
Locomotor activity (Rattus norvegicus [7]): 366
Locomotor activity (Rattus norvegicus [8]): 52
ED50 (Rattus norvegicus [5]): 0.044 µmol/kg

CCCN(CCC)[C@H]1CCc2c(O)cccc2C1
ED50 (Rattus norvegicus [3]; [19]): 0.004 µmol/kg
Locomotor activity (Rattus norvegicus [9]): 155
ED50 (Rattus norvegicus [5]): 0.004 µmol/kg

CCCN(CCC)[C@@H]1Cc2cccc(O)c2C[C@H]1C (stereo in doubt; (+)5) [listing 2 of 2 here]
ED50 (Rattus norvegicus [3]; dose 5 mg/kg): 25 µM/kg
ED50 (Rattus norvegicus [10]): 25 µmol/kg
Locomotor activity (Rattus norvegicus [11]): 84
Locomotor activity (Rattus norvegicus [12]): 55

CCCN(CCC)[C@@H]1Cc2cccc(O)c2C[C@H]1C (stereo in doubt; (-)5)
ED50 (Rattus norvegicus [3]; dose 5 mg/kg): 3.5 µM/kg
Locomotor activity (Rattus norvegicus [12]): 53
ED50 (Rattus norvegicus [5]): 3.1 µmol/kg

CCCN(CCC)[C@@H]1Cc2cccc(O)c2C[C@@H]1C
ED50 (Rattus norvegicus [3]; [19]): 0.005 µmol/kg
ED50 (Rattus norvegicus [13]): inactive
ED50 (Rattus norvegicus [14]): inactive
ED50 (Rattus norvegicus [15]): inactive
ED50 (Rattus norvegicus [16]): inactive
Locomotor activity (Rattus norvegicus [17]): 110
Locomotor activity (Rattus norvegicus [18]): 12
Locomotor activity (Rattus norvegicus [11]): 70
ED50 (Rattus norvegicus [5]): 0.005 µmol/kg
